These results are taken from ChEMBL document CHEMBL1125277, “Novel cerebroprotective agents with central nervous system stimulating activity. 1. Synthesis and pharmacology of 1-amino-7-hydroxyindan derivatives” (1991).

The first test has as its system Mus musculus. As to the kind of experiment: Antihypoxic effect by the survival time (SVT) in mice at a dose of 100 mg/kg administered intraperitoneally in mice. The format is functional. The conditions noted are these: route intraperitoneal. In outline: (§1)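 Male ICR mice (20–30 g), groups of 10, dosed 0.25 h (iv, sc or ip) or 1 h (oral) before test. Mice placed in desiccator evacuated to 210 mmHg. Survival time measured from pump start to cessation of respiration, capped at 900 s. Activity expressed as % of control survival time; Wilcoxon sum test.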
With `Cc1cc(C(C)(C)C)c(O)c(C(C)(C)C)c1` [BUTYLATED HYDROXYTOLUENE], the SVT was 358.8.

In another test the test system is Mus musculus. Nature of the test: Antihypoxic effect by the survival time (SVT) in mice at a dose of 30 mg/kg administered intraperitoneally in mice. The format is functional. The conditions noted are these: route intraperitoneal. The gist of the method: as §1
The compound `Cc1cc(C(C)(C)C)c(O)c2c1CCC2N.Cl` (stereo unspecified) gave an SVT of 252.8.
Still for that read-out and setting: under `Cc1cc(C)c2c(c1O)C(N)C(c1ccccc1)C2.Cl` (stereo unspecified) stands 185.7; under `CC(C)(C)c1cc(C(C)(C)C)c2c(c1O)C(N)CC2.Cl` (stereo unspecified), 171.3.

For another test, the system named is Mus musculus. Nature of the test: Time of recovery of spontaneous movement (SMT) in seconds was measured after administration of 100 mg/kg orally in mice for the promotional effect on recovery from coma. The format is functional. The conditions noted are these: route oral. In outline: (§2)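 Male ICR mice (20–30 g) were dosed orally 1 h before concussion was induced, and saline-dosed mice served as controls. Times to recovery of righting reflex and of spontaneous movement were recorded in seconds. Brains were examined post mortem, and mice with contused brain wounds were excluded. Statistics used the Wilcoxon sum test.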
For the compound `Cc1cc(C)c2c(c1O)C(N)C(C)(Cc1ccccc1)C2.Cl.O` (stereo unspecified), the SMT is given as 28.8 s.
The same measure, in the same setting: under `Cc1cc(C(C)(C)C)c(O)c2c1CCC2N.Cl` (stereo unspecified) stands 113.5 s; under `Cc1cc(C(C)(C)C)c(O)c(C(C)(C)C)c1` [BUTYLATED HYDROXYTOLUENE], 80.9 s.
Same read-out and setting: under `CCCCNC1CCc2c(C)cc(C)c(O)c21.Cl` (stereo unspecified) stands 57.7 s; under `Cc1cc(C)c2c(c1O)C(N)C(C)(Cc1ccccc1)C2.Cl` (stereo unspecified), 32.6 s; under `Cc1cc(C)c2c(c1O)C(N)C(c1ccccc1Cl)C2.Cl` (stereo unspecified), 33.8 s.
Still for that read-out and setting: under `COc1c(C)cc(C)c2c1C(N)C(C)(C)C2.Cl` (stereo unspecified) stands 39.2 s; under `CCc1cc(C)c2c(c1O)C(N)C(c1ccccc1)C2.Cl` (stereo unspecified), 94.4 s.
Take `Cc1ccccc1C1Cc2c(C)cc(C)c(O)c2C1N.Cl` (stereo unspecified): the SMT was 45.9 s.
Same read-out and setting: under `Cc1cc(C)c2c(c1O)C(N)C(C)(c1ccccc1)C2.Cl` (stereo unspecified) stands 34.7 s; under `Cl.NC1CCc2cccc(O)c21` (stereo in doubt; 11a), 99.1 s.
On the same count and under the same terms, under `Cc1cc(C)c2c(c1O)C(N)C(C)C2.Cl` (stereo unspecified) stands 71 s; under `COc1c(C)cc(C)c2c1C(N)C(C)(c1ccccc1)C2.Cl` (stereo unspecified), 23.9 s; under `Cc1cc(C)c2c(c1O)C(N)C(Cc1ccccc1)C2.Cl` (stereo unspecified), 38.6 s.
Still for that read-out and setting: under `Cc1cc(C)c2c(c1O)C(N)C(c1ccccc1)C2.Cl` (stereo unspecified) stands 37.6 s; under `CN(C)CCCN1c2ccccc2CCc2ccccc21.Cl` [IMIPRAMINE HYDROCHLORIDE], 115.5 s.
`CC(C)(C)c1cc(C(C)(C)C)c2c(c1O)C(N)CC2.Cl` (stereo unspecified): the SMT was 157.6 s.

The next test concerns Mus musculus. Nature of the test: Antihypoxic effect tested by the survival time (SVT) in mice at a dose of 100 mg/kg. The format is functional. Set-up: unit: % of control.
Conditions: not given
In outline:
as §1
Consider `Cc1cc(C)c2c(c1O)C(N)C(C)(Cc1ccccc1)C2.Cl.O` (stereo unspecified), for which the SVT turned out to be 197.
Same read-out and setting: under `Cc1cc(C(C)(C)C)c(O)c(C(C)(C)C)c1` [BUTYLATED HYDROXYTOLUENE] stands 87.6.
Same read-out and setting: under `CCCCNC1CCc2c(C)cc(C)c(O)c21.Cl` (stereo unspecified) stands 187.3.
The same measure, in the same setting: under `Cc1cc(C)c2c(c1O)C(N)C(C)(Cc1ccccc1)C2.Cl` (stereo unspecified) stands 167.3; under `Cc1cc(C)c2c(c1O)C(N)C(c1ccccc1Cl)C2.Cl` (stereo unspecified), 151.
For the compound `COc1c(C)cc(C)c2c1C(N)C(C)(C)C2.Cl` (stereo unspecified), the SVT is on record as 164.3.
Still for that read-out and setting: under `CCc1cc(C)c2c(c1O)C(N)C(c1ccccc1)C2.Cl` (stereo unspecified) stands 97.4; under `Cc1ccccc1C1Cc2c(C)cc(C)c(O)c2C1N.Cl` (stereo unspecified), 161.3; under `Cc1cc(C)c2c(c1O)C(N)C(C)(c1ccccc1)C2.Cl` (stereo unspecified), 171.6.
On to `Cc1cc(C)c2c(c1O)C(N)C(C)C2.Cl` (stereo unspecified), for which the SVT was found to be 237.7.
Still for that read-out and setting: under `Cl.NC1CCc2c(O)cccc21` (stereo unspecified) stands 103.9; under `COc1c(C)cc(C)c2c1C(N)C(C)(c1ccccc1)C2.Cl` (stereo unspecified), 117.9; under `Cc1cc(C)c2c(c1O)C(N)C(Cc1ccccc1)C2.Cl` (stereo unspecified), 148.
On the same count and under the same terms, under `Cc1cc(C)c2c(c1O)C(N)C(c1ccccc1)C2.Cl` (stereo unspecified) stands 149.1; under `CN(C)CCCN1c2ccccc2CCc2ccccc21.Cl` [IMIPRAMINE HYDROCHLORIDE], 67.9; under `CC(C)(C)c1cc(C(C)(C)C)c2c(c1O)C(N)CC2.Cl` (stereo unspecified), 119.2.

The test is the same for the next values; noted with them: 100 mg/kg.
`Cl.NC1CCc2cccc(O)c21` (stereo in doubt; 11b) gave an SVT of 78.
The compound `Cl.NC1CCc2cccc(O)c21` (stereo in doubt; 11a) displayed an SVT of 204.8.

The test system of the next test is Mus musculus. As to the kind of experiment: Time of recovery of righting reflux (RRT) in seconds was measured after administration of 100 mg/kg orally in mice for the promotional effect on recovery from coma. The format is functional. The conditions noted are these: route oral. The gist of the method:
as §2
As to `Cc1cc(C)c2c(c1O)C(N)C(C)(Cc1ccccc1)C2.Cl.O` (stereo unspecified), the RRT came to 33 s.
The same measure, in the same setting: under `Cc1cc(C(C)(C)C)c(O)c2c1CCC2N.Cl` (stereo unspecified) stands 90.6 s; under `Cc1cc(C(C)(C)C)c(O)c(C(C)(C)C)c1` [BUTYLATED HYDROXYTOLUENE], 69.6 s.
On the same count and under the same terms, under `CCCCNC1CCc2c(C)cc(C)c(O)c21.Cl` (stereo unspecified) stands 55.3 s; under `Cc1cc(C)c2c(c1O)C(N)C(C)(Cc1ccccc1)C2.Cl` (stereo unspecified), 29.9 s; under `Cc1cc(C)c2c(c1O)C(N)C(c1ccccc1Cl)C2.Cl` (stereo unspecified), 35.8 s.
Still for that read-out and setting: under `COc1c(C)cc(C)c2c1C(N)C(C)(C)C2.Cl` (stereo unspecified) stands 43.6 s.
The compound `CCc1cc(C)c2c(c1O)C(N)C(c1ccccc1)C2.Cl` (stereo unspecified) registered an RRT of 89.2 s.
On the same count and under the same terms, under `Cc1ccccc1C1Cc2c(C)cc(C)c(O)c2C1N.Cl` (stereo unspecified) stands 44.4 s; under `Cc1cc(C)c2c(c1O)C(N)C(C)(c1ccccc1)C2.Cl` (stereo unspecified), 34.1 s; under `Cl.NC1CCc2cccc(O)c21` (stereo in doubt; 11a), 102 s.
Still for that read-out and setting: under `Cc1cc(C)c2c(c1O)C(N)C(C)C2.Cl` (stereo unspecified) stands 79.1 s; under `COc1c(C)cc(C)c2c1C(N)C(C)(c1ccccc1)C2.Cl` (stereo unspecified), 25 s.
The same measure, in the same setting: under `Cc1cc(C)c2c(c1O)C(N)C(Cc1ccccc1)C2.Cl` (stereo unspecified) stands 47 s; under `Cc1cc(C)c2c(c1O)C(N)C(c1ccccc1)C2.Cl` (stereo unspecified), 31.1 s.
`CN(C)CCCN1c2ccccc2CCc2ccccc21.Cl` [IMIPRAMINE HYDROCHLORIDE] displayed an RRT of 113.4 s.
Still for that read-out and setting: under `CC(C)(C)c1cc(C(C)(C)C)c2c(c1O)C(N)CC2.Cl` (stereo unspecified) stands 160.2 s.
